In PubChem BioAssay AID1899 (The Scripps Research Institute Molecular Screening Center, 2009):
In all, about 300,000 compounds went through this assay and about 1,000 (0.33%) were called active. The full list was thinned out, with actives kept by preference. Values without a mark were called inactive.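 Rule for the calls: active = inhibition above the mean of all tested compounds plus 3 SD, set per screening campaign (cut at about 45% in these data); inactive = the rest.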

The molecules below were run on HCV core protein (residues 1-106) dimerization (assay: inhibitors of HCV core protein dimerization, primary screen, biochemical, TR-FRET, high-throughput (AID 1899)). Conditions: TR-FRET GST/Flag-core106 dimerization, 1536-well; at 5 µM; stronger effect = higher value.
How it was run: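 Assay system: GST-tagged and Flag-tagged HCV core protein residues 1-106 / Times: compound-protein-antibody incubation 4 h at 22.5 °C / Signal: time-resolved FRET, ex 340 nm, em 617 and 671 nm / Evaluation: % inhibition based on acceptor/donor emission ratio / Benchmarks: wells lacking GST-core106 and wells with excess unlabelled core106 / Repeats: singlicate, one well per compound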
Work on `CN1CCN(C(=O)N2c3ccccc3CCc3ccccc32)CC1` yielded an inhibition of -2.2%. Work on `Cc1nn(C(=O)c2ccoc2C)c(N)c1-c1ccccc1` yielded an inhibition of -11.9%. `COc1cc2c(C(=O)O)c(C)n(C)c2c2ccccc12` showed an inhibition of -16.5%. `O=C(Nc1ccc(S(=O)(=O)Nc2nccs2)cc1)c1cc(=O)[nH]c2ccccc12` gave an inhibition of 2.23%. Work on `Cc1ccc(C(=O)c2coc3ccc(O)c(CN(C)C)c23)cc1` yielded an inhibition of -5.01%. `CN(NC(=O)C1CC(=O)N(c2ccccc2)C1)C1=NS(=O)(=O)c2ccccc21` (centres undefined) gave an inhibition of 1.86%. With `CC(C(=O)N=Nc1c(O)n(C)c2ccc(Br)cc12)n1cnc2ccccc2c1=O` (centres undefined) the inhibition was 11.6%. In the case of `Cc1cc(C)cc(NC(=O)NCc2ccccn2)c1`, the inhibition is reported as -2.74%. With `CCC(c1nnnn1Cc1ccccc1)N(Cc1cc2cc(OC)ccc2[nH]c1=O)CC1CCCO1` (centres undefined) the inhibition was 9.57%. With `O=C(COc1ccc(/C=N/NC(=O)c2ccc(O)cc2)cc1)Nc1ccc([N+](=O)[O-])cc1` the inhibition was 55.5% (active). Work on `CN1/C(=c2/s/c(=C3/C(=O)N(c4ccccc4)NC3=Nc3ccccc3)n(C)c2=O)C(C)(C)c2ccccc21` yielded an inhibition of 21.6%. In the case of `Cc1cc(C)c2nc(N3CCCC3)c(C#N)cc2c1`, the inhibition is reported as 51.7% (active). With `CNc1nnc(-c2ccco2)s1` the inhibition was -7.57%. `Cn1c2ccccc2c(=O)c2c(=O)n(Cc3ccco3)c(COc3ccccc3)nc21` was tested, and the inhibition was 47.9% (active). For `Cc1ccc(NC(=S)NC(=O)/C=C/c2ccc(Cl)cc2)cc1`, the inhibition was -5.71%. With `CCOC(=O)c1c(C)[nH]c(C2=NNC(=NC(C)COC)SC2)c1C` (centres undefined) the inhibition was -2.46%. `COc1ccc(/C=N/NS(=O)(=O)c2ccc(NC(C)=O)cc2)cc1` showed an inhibition of -3.63%. `CC(=O)c1ccc(S(=O)(=O)N2CCN(C(=O)/C=C/c3ccc4ccccc4n3)CC2)cc1` was tested, and the inhibition was 34.5%. `COc1cccc(OC)c1CN(C)C(=O)c1cnccc1C(F)(F)F` showed an inhibition of -2.76%. `CC(C(=O)O)n1cnc2sc3c(c2c1=O)CCCC3` (centres undefined) was tested, and the inhibition was 0.01%. For `CCOC(=O)C1(CC2CCCCO2)CCN(Cc2nc(-c3cccs3)oc2C)CC1` (centres undefined), the inhibition was -1.21%. `Cn1cncc1COC(=O)c1ccc(Cl)cc1` was tested, and the inhibition was 1.11%. For `O=C(CCCN1C(=O)/C(=C\c2ccco2)SC1=S)Nc1cccc2ccccc12`, the inhibition was 50.6% (active). `CCC(Cc1ccccc1)NS(=O)(=O)c1ccc2c(c1)NC(=O)CS2` (centres undefined) was tested, and the inhibition was 6.21%. For `O=C(Nc1ccccc1C(=O)O)c1ccc(N2C(=O)C3CC=CCC3C2=O)cc1` (centres undefined), the inhibition was -0.72%. In the case of `COCCN1C=C2C(=O)C(C)(OC(=O)C3CCCC3)C(=O)C=C2C=C1c1ccsc1` (centres undefined), the inhibition is reported as -6.55%. With `CCOc1ccc(C(=O)Nc2ccncc2)cc1` the inhibition was -4.79%. With `CCOc1ccccc1NC(=O)Cn1nnc(C(=O)NCc2cccs2)c1N` the inhibition was -5.57%. In the case of `O=C(c1ccccc1)N1CCN(C(=O)c2cc3nc(-c4ccccc4)cc(C(F)(F)F)n3n2)CC1`, the inhibition is reported as -5.71%. Molecule `Cn1nnnc1SCC(=O)N1CCN(C(c2ccccc2)c2ccccc2)CC1` has an inhibition of 2.43%. With `Cc1cc(/C=C2\SC(=O)N(C)C2=O)c(C)n1-c1cccc(C(=O)O)c1` the inhibition was 8.51%. `Cc1ccc(C(=O)Nc2cccc3ncccc23)cc1[N+](=O)[O-]` showed an inhibition of 4.3%. With `O=C(Cc1ccc(S(=O)(=O)N2CCCC2)s1)NC1CCCCCC1` the inhibition was 48% (active). `COC(=O)CCCC1=CC2=CC(=O)C(C)(OC(=O)c3cccs3)C(=O)C2=CN1c1cccc(C#N)c1` (centres undefined) was tested, and the inhibition was 47.4% (active). `CN1C(=O)/C(=C/c2ccco2)SC1=Nc1cccc(C(=O)O)c1` gave an inhibition of 1.21%. In the case of `COc1ccc2c(CN3CCN(S(=O)(=O)c4cccs4)CC3)cc(=O)oc2c1`, the inhibition is reported as 11.7%. `CS(=O)(=O)c1ccc2c(c1)SC1=NC(=O)/C(=C/c3ccco3)C(=N)N12` was tested, and the inhibition was 79.4% (active). `O=C(NC1CCCCC1)C1CCCN(S(=O)(=O)c2ccc(Br)s2)C1` (centres undefined) gave an inhibition of 3.6%. Molecule `CNC(=O)COC(=O)c1cc(-c2ccc(OC)cc2)nc2ccccc12` has an inhibition of 0.09%. Work on `CC(C)c1ccc(N2CC(C(=O)Nc3nccs3)CC2=O)cc1` (centres undefined) yielded an inhibition of 3.92%. Work on `CCn1c(C)c(C)c2cc(C(=O)N3CCN(c4cccc(C)c4C)CC3)ccc21` yielded an inhibition of 18%. For `O=S(=O)(Nc1ccc(O)c2ccccc12)c1ccc(OC(F)(F)F)cc1`, the inhibition was -9.45%. `O=C(NNC(=S)NC(=O)c1cn(-c2ccccc2)nc1-c1ccccc1)c1ccncc1` was tested, and the inhibition was -3.87%. `CCOC(=O)C(=CNNc1ccsc1C(=O)OC)C(=O)OCC` showed an inhibition of -1.96%. `Cc1ccc(C(=O)N/C(=C/c2ccc(-c3cccc([N+](=O)[O-])c3)o2)C(=O)NCCCN(C)C)cc1` gave an inhibition of -11.9%. In the case of `Cc1cc(S(=O)(=O)N2CCOCC2)ccc1OCC(=O)Nc1cccc(C(F)(F)F)c1`, the inhibition is reported as 0.78%. For `N#C/C(=C\c1ccc(-c2cccc([N+](=O)[O-])c2)o1)C(=O)NCCN1CCOCC1`, the inhibition was -14.4%. In the case of `Cc1ccc(/C=C(\C#N)C(=O)Nc2cccc3ncccc23)o1`, the inhibition is reported as 64.5% (active). `COc1cccc2c(C)c(C(=O)O)[nH]c12` was tested, and the inhibition was 52.9% (active). `O=C1Nc2cc(C(=O)N3CCN(c4ccc(F)cc4)CC3)ccc2NC1CSCc1cccc(F)c1` (centres undefined) was tested, and the inhibition was 17.5%. `CC(C)(C)OC(=O)NCCCC1=CC2=CC(=O)C(C)(OC(=O)c3ccco3)C(=O)C2=CO1` (centres undefined) gave an inhibition of 28.9%. Work on `CC(c1ccco1)N(C(=O)c1ccc(S(=O)(=O)N2CCCCC2)cc1)c1ccccn1` (centres undefined) yielded an inhibition of -1.02%. Work on `Fc1ccc(-c2ccc(NCCN3CCOCC3)nn2)cc1` yielded an inhibition of -9.05%. In the case of `Clc1ccccc1CSc1nnc(-c2ccco2)c(-c2ccco2)n1`, the inhibition is reported as 60.8% (active). With `CCCC(=O)Nc1ccc2c(c1)nc(CCNC(=O)c1ccco1)n2C` the inhibition was -7.25%. For `Cc1c(C(=O)N/N=C/c2ccccc2)[nH]c2c([N+](=O)[O-])cccc12`, the inhibition was 2.99%. Molecule `CC(=O)c1ccc(S(=O)(=O)N2CCC3(CC2)OCCO3)cc1` has an inhibition of -8.35%. For `O=c1nc2s/c(=C\c3ccco3)c(=O)n2nc1Cc1ccccc1`, the inhibition was 22.3%. In the case of `Cc1ccc(-n2ncc3c2CC(C)(C)CC3NC(=O)CCc2cnn(C)c2)cc1` (centres undefined), the inhibition is reported as -3.34%. With `Cc1ccc(C)c(OCCC(=O)Nc2cccc(S(=O)(=O)N3CCCC3)c2)c1` the inhibition was -2.89%. In the case of `C=CCN1C=C2C(=O)C(C)(OC(=O)CCc3ccccc3)C(=O)C=C2C=C1c1ccc(C#N)cc1` (centres undefined), the inhibition is reported as 49% (active). `Cc1ccc(OCC(=O)Nc2nnc(-c3ccco3)s2)cc1` showed an inhibition of 2.47%. With `COc1cc(/C=N/NC(=O)c2cc(C)n(-c3ccc(F)cc3)c2C)cc(OC)c1O` the inhibition was 4.09%. In the case of `CC1(OC(=O)C2CCCC2)C(=O)C=C2C=C(c3ccc(C#N)cc3)OC=C2C1=O` (centres undefined), the inhibition is reported as 53.6% (active). In the case of `O=C(NCc1cccs1)c1cc(-c2ccccn2)nc2ccc(Br)cc12`, the inhibition is reported as 49.3% (active). `CCN(CC(=O)NC1CCS(=O)(=O)C1)c1nc(-c2cccnc2)nc2ccccc12` (centres undefined) gave an inhibition of -0.09%. `Cc1ccc2nc(-c3ccncc3)cc(C(=O)Nc3ccncc3)c2c1` was tested, and the inhibition was 8.74%. `Cc1ccc(S(=O)Cc2ccc(C(=O)N3CCN(C4CCCCC4)CC3)o2)cc1` (centres undefined) was tested, and the inhibition was 2.42%. Work on `CCCc1nc2c(c(=O)c3ccccc3n2C)c(=O)n1-c1cc(C)cc(C)c1` yielded an inhibition of 16.2%. `CCOC(=O)c1c(C)n(C)c2ccc(OC)c(NC(=O)CN3CCC4(CC3)OCCO4)c12` gave an inhibition of -1.2%. For `CC(C)=CCc1c(O)c(CC=C(C)C)c2occ(-c3ccc(O)cc3)c(=O)c2c1O`, the inhibition was -3.16%. `O=C1CN(C(=O)COc2c(Cl)cccc2Cl)c2ccccc2N1` gave an inhibition of 1.42%. `CCC(c1nnnn1Cc1ccco1)N(CCc1ccccc1)Cc1cc2ccc(OC)cc2[nH]c1=O` (centres undefined) was tested, and the inhibition was 14.3%. In the case of `COc1ccc(NC(=O)c2cc(-c3ccc(C)o3)nc3ccccc23)cc1`, the inhibition is reported as 17.9%. Work on `Cc1ccc(NC(=O)c2csc3c2CCCC3)cc1` yielded an inhibition of 5.39%. With `COc1ccc2nc(SCc3ccccc3)nc(C)c2c1` the inhibition was -8.86%. Molecule `Fc1ccc2c(c1)C(c1cccnc1)=NNC(c1cccs1)=N2` has an inhibition of -0.24%. `COC(=O)CCCC1=CC2=CC(=O)C(C)(OC(=O)c3cccs3)C(=O)C2=CN1CC1CC1` (centres undefined) showed an inhibition of -6.02%. In the case of `CCc1ccc(NC(=O)Cn2ncn3c(cc4ccccc43)c2=O)cc1`, the inhibition is reported as 13%. For `CN(C(=O)COc1nnc(-c2cccs2)c(-c2cccs2)n1)c1ccccc1`, the inhibition was 49% (active). In the case of `CNC(=O)C1CCN(S(=O)(=O)c2c(C)noc2/C=C/c2cccc(C)c2)CC1`, the inhibition is reported as -2.65%. For `C=CCOC(=O)C1=C(C)NC(SCC(=O)OCC)=C(C#N)C1c1ccc(C)cc1` (centres undefined), the inhibition was 59.5% (active). `COC(=O)c1ccc2c(=O)n(CCN3CCOCC3)c(SCC(=O)Nc3cccc(OC)c3)nc2c1` was tested, and the inhibition was -0.68%. In the case of `COc1ccc(OCC(=O)Nc2nnc(-c3ccco3)s2)cc1`, the inhibition is reported as 54.1% (active). With `CCOc1ccc(NC(=O)c2ccc(NC(=O)COC(=O)c3ccc(NC(=O)CC#N)cc3)cc2)cc1` the inhibition was 62.4% (active). With `Cc1cccc(C)c1NC(=O)CN1C(=O)C(C)Oc2ccccc21` (centres undefined) the inhibition was 5.55%. Work on `Cc1nnc(SC(C(=O)Nc2cc(Cl)cc(Cl)c2)c2ccccc2)[nH]c1=O` (centres undefined) yielded an inhibition of 4.94%. `N#Cc1cccc(NC(=O)CN2CCCCCC2)c1` showed an inhibition of -0.12%. `Cc1cc(C2=NNC(=Nc3ccc(S(=O)(=O)N4CCOCC4)cc3)SC2)c(C)n1CC1CCCO1` (centres undefined) was tested, and the inhibition was 55.5% (active).
